Laboratory results as given in ChEMBL document CHEMBL1124403, “Studies on semirigid tricyclic analogues of the nigrostriatal toxin 1-methyl-4-phenyl-1,2,3,6-tetrahydropyridine” (J Med Chem, 1989).

Columns and labels:
[1] = target: T1, Dopamine receptor (Mus musculus) (UniProt P51436+Q8BLD9+Q61616+P61168+P30728); assay: Black mice were injected intraperitoneally with 100 uMol of test compound and Striatal levels of dopamine in mice measured after 1 week; type: functional
In short: (§1)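 Male C-57 black mice, 8–10 weeks old, 25–30 g, six per data point. Dosed ip at 100 μmol/kg in 50 μL normal saline every hour for 4 h; controls received saline only. Times counted from the last injection. Striata dissected and stored at −80 °C. Dopamine measured by HPLC with electrochemical detection after alumina extraction, with DHBA as internal standard; reported as ng/mg tissue.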

[2] = target: T1, Dopamine receptor (Mus musculus); assay: Black mice were injected intraperitoneally with 100 uMol of test compound and Striatal levels of dopamine in mice measured after 24 hours; type: functional; in short: as §1
[3] = target: T1, Dopamine receptor (Mus musculus); assay: (§2) Black mice were injected intraperitoneally with 100 uMol /kg of test compound and Striatal levels of dopamine in mice measured after 4 hours; type: functional; in short: as §1
[4] = target: T1, Dopamine receptor (Mus musculus); assay: (§3) Black mice were injected intraperitoneally with 100 uMol of test compound and Striatal levels of Dopamine in mice measured after 1 month; type: functional; in short: as §1
[5] = target: T2, Amine oxidase [flavin-containing] B (Bos taurus, UniProt P56560); assay: Rate of oxidation against monoamine oxidase-B (MAO-B)
T2 sequence (P56560 whole entry): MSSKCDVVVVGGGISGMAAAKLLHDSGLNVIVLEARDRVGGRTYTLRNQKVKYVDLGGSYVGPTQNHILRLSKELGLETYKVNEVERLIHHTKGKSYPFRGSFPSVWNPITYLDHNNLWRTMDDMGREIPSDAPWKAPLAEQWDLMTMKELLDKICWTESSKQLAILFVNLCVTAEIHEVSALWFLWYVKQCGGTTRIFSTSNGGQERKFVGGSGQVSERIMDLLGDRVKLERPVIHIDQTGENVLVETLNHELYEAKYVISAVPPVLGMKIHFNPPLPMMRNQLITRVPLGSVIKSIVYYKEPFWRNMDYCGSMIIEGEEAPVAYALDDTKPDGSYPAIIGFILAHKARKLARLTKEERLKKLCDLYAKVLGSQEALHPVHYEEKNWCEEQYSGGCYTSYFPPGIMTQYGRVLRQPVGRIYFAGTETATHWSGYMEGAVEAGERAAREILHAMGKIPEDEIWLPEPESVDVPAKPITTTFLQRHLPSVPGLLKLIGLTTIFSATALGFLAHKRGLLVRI
In short: (§4)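 Beef liver mitochondrial MAO-B, purified, 0.1 unit in 50 mM sodium phosphate pH 7.2 with 0.2% reduced Triton X-100. Substrate at 3 mM (3.0 mM). Initial rate of dihydropyridinium product formation read spectrophotometrically at its λmax (345 nm for MPDP⁺, 360 nm for the tricyclic products), in nmol min⁻¹ mL⁻¹. Controls held 10⁻⁶ M pargyline.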

[6] = target: T2, Amine oxidase [flavin-containing] B; assay: Rate of oxidation against monoamine oxidase B; in short: as §4
[7] = target: T2, Amine oxidase [flavin-containing] B; assay: Binding affinity against Monoamine oxidase B
In short: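 Beef liver mitochondrial MAO-B, purified and cleared of heme protein by sucrose-gradient centrifugation; 0.02 unit enzyme in 50 mM sodium phosphate pH 7.2 with 0.2% (w/v) reduced Triton X-100. Inhibitor at 0–500 μM or 0–100 μM against benzylamine 0.17–3.3 mM. Oxidation followed at 250 nm as initial rates. Lineweaver–Burk plots; Ki taken from secondary replots of slope vs inhibitor concentration.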

Mus musculus [8] = assay: as §2; type: functional; in short: as §1
Mus musculus [9] = assay: as §3; type: functional; in short: as §1
Mus musculus [10] = assay: Black mice were injected intraperitoneally with 100 uMol of test compound and Striatal levels of Dopamine in mice measured after 24 hours; type: functional; in short: as §1
Mus musculus [11] = assay: Black mice were injected intraperitoneally with 100 uMol of test compound and Striatal levels of Dopamine in mice measured after 1 week; type: functional; in short: as §1

Row | Compound | Dopamine level [1] | Dopamine level [2] | Dopamine level [3] | Dopamine level [4] | Rate of oxidation [5] | Rate of oxidation [6] | Ki [7] | Dopamine level (Mus musculus [8]) | Dopamine level (Mus musculus [9]) | Dopamine level (Mus musculus [10]) | Dopamine level (Mus musculus [11])
1 | CN1CC=C(c2ccccc2)CC1 | 2.7 ng/mg | 6.5 ng/mg | 4.8 ng/mg | 5 ng/mg | 25.87 nM min-1 ml-1 |  |  |  |  |  | 
2 | CN1CCc2c([nH]c3ccccc23)C1 |  |  |  |  |  | 0.1 nM min-1 ml-1 | 400 µM |  |  |  | 
3 | CN1CCC2C(=Cc3ccccc32)C1 (centres undefined) |  |  |  |  |  | 0 nM min-1 ml-1 | 65 µM | 4.3 ng/mg | 19.2 ng/mg | 30.3 ng/mg | 16.4 ng/mg
4 | CN1CCC2=C(Cc3ccccc32)C1 |  |  |  |  |  | 0.21 nM min-1 ml-1 | 75 µM | 6.5 ng/mg | 21.9 ng/mg | 24.5 ng/mg | 18.2 ng/mg
